ChEMBL document CHEMBL3044619, “Natural fungicides from Ruta graveolens L. leaves, including a new quinolone alkaloid” (J Agric Food Chem, 2003)
Active and inactive are the calls of the source. The calls are words filed in the database; no cut-off is given here.

Experiments:
Botrytis cinerea [1] = test: Antifungal activity against Botryotinia fuckeliana assessed as growth inhibition at 300 uM after 48 hr by microplate photometric analysis; assay type: functional, organism-based
Procedure, shortened: (§1)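 Conidia came from 7–10-day PDA cultures (24 ± 2 °C, 12-h photoperiod) and were filtered and adjusted photometrically to 1.0 × 10^6/mL. B. cinerea was isolated from grape, C. gloeosporioides from strawberry and F. oxysporum from orchid. Growth was run in MOPS-buffered RPMI (0.165 M, pH 7) at final 30, 100 or 300 µM from 120 mM ethanol stocks, with duplicate wells, and read as A620 at 48 h. Results are % of untreated growth.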

Diaporthe ampelina [2] = test: Antifungal activity against Diaporthe ampelina assessed as growth inhibition at 30 uM after 120 hr by microplate photometric analysis; assay type: functional, organism-based
Procedure, shortened: (§2)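 P. viticola was isolated from grape, and its conidia were harvested from 7–10-day PDA cultures, filtered and adjusted photometrically to 1.0 × 10^6/mL. Growth was run in RPMI broth buffered with 0.165 M MOPS (pH 7) at final 30, 100 or 300 µM (120 mM stocks in 95% ethanol), with duplicate wells, at 24 ± 2 °C under a 12-h photoperiod. A620 was read at 120 h and expressed relative to untreated conidia controls.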

Phomopsis obscurans [3] = test: Antifungal activity against Phomopsis obscurans assessed as growth inhibition at 30 uM after 120 hr by microplate photometric analysis; assay type: functional; settings: Paraphomopsis obscurans, read-out: GI
Procedure, shortened: (§3)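 Phomopsis conidia, from strawberry or grape isolates grown 7–10 days on PDA, were tested in RPMI/0.165 M MOPS (pH 7) microtiter wells. Ethanol stocks were diluted to final 30, 100 and 300 µM, with duplicate wells and compound-only blanks. Incubation was at 24 ± 2 °C under a 12-h photoperiod, with A620 read at 120 h because germination is slow. Results are % change versus untreated conidia controls, run twice in time (n = 4).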

Phomopsis obscurans [4] = test: Antifungal activity against Phomopsis obscurans assessed as growth inhibition at 300 uM after 120 hr by microplate photometric analysis; assay type: functional; settings: Paraphomopsis obscurans; for inhibition of growth at 300 µM: read-out: GI; procedure, shortened: as §3
[5] = system: Colletotrichum gloeosporioides; test: Stimulation of Colletotrichum gloeosporioides growth at 30 to 300 uM after 48 hr by microplate photometric analysis; assay type: functional, organism-based; procedure, shortened: as §1
Colletotrichum acutatum [6] = test: Stimulation of Colletotrichum acutatum growth at 30 uM after 48 hr by microplate photometric analysis; assay type: functional
Procedure, shortened: (§4)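 96-well broth microdilution on conidia from 7–10-day PDA cultures of isolates from strawberry, grape or orchid. Conidia were in RPMI buffered with 0.165 M MOPS (pH 7). Ethanol stocks were diluted to final 30, 100 and 300 µM, with duplicate wells and compound-only blanks. Plates were incubated at 24 ± 2 °C under a 12-h photoperiod and read at A620 after 48 h. Results are % change versus untreated conidia controls, split-plot design run twice (n = 4).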

Fusarium solani = test: Fungistatic activity against Fusarium solani assessed as growth inhibition; assay type: functional, organism-based
Diaporthe ampelina [7] = test: Antifungal activity against Diaporthe ampelina assessed as growth inhibition at 30 to 300 uM after 120 hr by microplate photometric analysis; assay type: functional, organism-based; procedure, shortened: as §3
Fusarium oxysporum [8] = test: Antifungal activity against Fusarium oxysporum assessed as growth inhibition at 300 uM after 48 hr by microplate photometric analysis; assay type: functional; settings: read-out: GI; procedure, shortened: as §4
Colletotrichum fragariae [9] = test: Antifungal activity against Colletotrichum fragariae assessed as growth inhibition at 300 uM after 48 hr by microplate photometric analysis; assay type: functional; settings: read-out: GI; procedure, shortened: as §4
Diaporthe ampelina [10] = test: Stimulation of Diaporthe ampelina growth at 30 to 300 uM after 120 hr by microplate photometric analysis; assay type: functional, organism-based; procedure, shortened: as §2
Phomopsis obscurans [11] = test: Stimulation of Phomopsis obscurans growth at 30 to 300 uM after 120 hr by microplate photometric analysis; assay type: functional, organism-based; settings: Paraphomopsis obscurans; procedure, shortened: as §3
Botrytis cinerea [12] = test: Stimulation of Botryotinia fuckeliana growth at 30 to 300 uM after 48 hr by microplate photometric analysis; assay type: functional, organism-based; procedure, shortened: as §4
Phomopsis obscurans [13] = test: Antifungal activity against Phomopsis obscurans assessed as growth inhibition at 30 to 300 uM after 120 hr by microplate photometric analysis; assay type: functional, organism-based; settings: Paraphomopsis obscurans; procedure, shortened: as §3
Colletotrichum fragariae [14] = test: Antifungal activity against Colletotrichum fragariae assessed as growth inhibition at 30 to 300 uM after 48 hr by microplate photometric analysis; assay type: functional; procedure, shortened: as §4
Diaporthe ampelina [15] = test: Antifungal activity against Diaporthe ampelina assessed as growth inhibition at 300 uM after 120 hr by microplate photometric analysis; assay type: functional; settings: read-out: GI; procedure, shortened: as §3
Botrytis cinerea [16] = test: Antifungal activity against Botryotinia fuckeliana assessed as growth inhibition at 30 to 300 uM after 48 hr by microplate photometric analysis; assay type: functional, organism-based; procedure, shortened: as §4
[17] = system: Colletotrichum gloeosporioides; test: Antifungal activity against Colletotrichum gloeosporioides assessed as growth inhibition at 300 uM after 48 hr by microplate photometric analysis; assay type: functional; settings: read-out: GI; procedure, shortened: as §4
Colletotrichum acutatum [18] = test: Antifungal activity against Colletotrichum acutatum assessed as growth inhibition at 300 uM after 48 hr by microplate photometric analysis; assay type: functional; settings: read-out: GI; procedure, shortened: as §4
Botrytis cinerea [19] = test: Stimulation of Botryotinia fuckeliana growth at 30 uM after 48 hr by microplate photometric analysis; assay type: functional, organism-based; procedure, shortened: as §1
Phomopsis obscurans [20] = test: Antifungal activity against Phomopsis obscurans assessed as growth inhibition at 100 uM after 120 hr by microplate photometric analysis; assay type: functional; settings: Paraphomopsis obscurans, read-out: GI; procedure, shortened: as §3
Fusarium oxysporum [21] = test: Stimulation of Fusarium oxysporum growth at 30 uM after 48 hr by microplate photometric analysis; assay type: functional, organism-based; procedure, shortened: as §1
[22] = system: Colletotrichum gloeosporioides; test: Antifungal activity against Colletotrichum gloeosporioides assessed as growth inhibition at 100 uM after 48 hr by microplate photometric analysis; assay type: functional; settings: read-out: GI; procedure, shortened: as §4

Structure (SMILES): O=c1cc(CCCCc2ccc3c(c2)OCO3)[nH]c2ccccc12
- growth inhibition (GI) (Botrytis cinerea [1]): Active
- growth inhibition (GI) (Diaporthe ampelina [2]): Active
- inhibition of growth at 30 µM (Phomopsis obscurans [3]): 100%

Structure (SMILES): COc1c2occc2cc2ccc(=O)oc12 [METHOXSALEN]
- growth inhibition (GI) (Botrytis cinerea [1]): Active
- inhibition of growth at 300 µM (Phomopsis obscurans [4]): 100%
- Activity [5]: Active
- Activity (Colletotrichum acutatum [6]): 15%
- IC50 (Fusarium solani): 125 µM
- inhibition of growth at 30 µM (Phomopsis obscurans [3]): 80%
- growth inhibition (GI) (Diaporthe ampelina [7]): Active
- inhibition of growth at 300 µM (Fusarium oxysporum [8]): 50%
- inhibition of growth at 300 µM (Colletotrichum fragariae [9]): 29%

Structure (SMILES): O=c1ccc2ccc(O)cc2o1 [UMBELLIFERONE]
- Activity [5]: Active
- Activity (Diaporthe ampelina [10]): Active
- Activity (Colletotrichum acutatum [6]): 15%
- Activity (Phomopsis obscurans [11]): Active
- Activity (Botrytis cinerea [12]): Active

Structure (SMILES): CCCCNC(=O)n1c(NC(=O)OC)nc2ccccc21 [BENOMYL]
- growth inhibition (GI) (Phomopsis obscurans [13]): Active
- growth inhibition (GI) (Colletotrichum fragariae [14]): 76%
- inhibition of growth at 300 µM (Diaporthe ampelina [15]): 57%
- growth inhibition (GI) (Botrytis cinerea [16]): Active
- inhibition of growth at 300 µM [17]: 66%
- inhibition of growth at 300 µM (Fusarium oxysporum [8]): 77%
- inhibition of growth at 300 µM (Colletotrichum acutatum [18]): 33%

Structure (SMILES): Cn1c(-c2ccc3c(c2)OCO3)cc(=O)c2ccccc21 [GRAVEOLINE]
- growth inhibition (GI) (Colletotrichum fragariae [14]): Active
- Activity (Diaporthe ampelina [10]): Active
- Activity (Botrytis cinerea [19]): Active
- inhibition of growth at 300 µM (Fusarium oxysporum [8]): 44%
- inhibition of growth at 100 µM (Phomopsis obscurans [20]): 100%

Structure (SMILES): COc1ccc2ccc(=O)oc2c1 [HERNIARIN]
- growth inhibition (GI) (Botrytis cinerea [1]): Active
- Activity (Fusarium oxysporum [21]): Active
- Activity [5]: Active
- Activity (Diaporthe ampelina [10]): Active
- Activity (Colletotrichum acutatum [6]): 15%
- Activity (Botrytis cinerea [19]): Active
- inhibition of growth at 300 µM (Colletotrichum fragariae [9]): 21%

Structure (SMILES): O=c1cc(O)c2ccccc2o1 [4-HYDROXYCOUMARINS]
- Activity [5]: Active
- Activity (Diaporthe ampelina [10]): Active
- Activity (Colletotrichum acutatum [6]): 15%
- Activity (Phomopsis obscurans [11]): Active
- Activity (Botrytis cinerea [12]): Active

Structure (SMILES): O=C1C2CC=CCC2C(=O)N1SC(Cl)(Cl)Cl (configuration not stated) [CAPTAN]
- growth inhibition (GI) (Phomopsis obscurans [13]): Active
- growth inhibition (GI) (Diaporthe ampelina [7]): Active
- inhibition of growth at 300 µM (Fusarium oxysporum [8]): 100%

Structure (SMILES): Cn1c(CCCCCCc2ccc3c(c2)OCO3)cc(=O)c2ccccc21
- growth inhibition (GI) (Colletotrichum fragariae [14]): Active
- growth inhibition (GI) (Diaporthe ampelina [2]): Active
- growth inhibition (GI) (Botrytis cinerea [16]): Active
- inhibition of growth at 100 µM [22]: 67.7%
- inhibition of growth at 30 µM (Phomopsis obscurans [3]): 100%
- inhibition of growth at 300 µM (Colletotrichum acutatum [18]): 57%

Structure (SMILES): COc1c2ccoc2cc2oc(=O)ccc12 [BERGAPTEN]
- Activity [5]: Active
- Activity (Colletotrichum acutatum [6]): 15%
- IC50 (Fusarium solani): 27.7 µM
- inhibition of growth at 30 µM (Phomopsis obscurans [3]): 80%
- growth inhibition (GI) (Diaporthe ampelina [7]): Active

Structure (SMILES): COc1cc2nc3occc3c(OC)c2cc1OC [KOKUSAGININE]
- growth inhibition (GI) (Colletotrichum fragariae [14]): Active
- growth inhibition (GI) (Diaporthe ampelina [2]): Active
- inhibition of growth at 300 µM (Phomopsis obscurans [4]): 100%
- inhibition of growth at 300 µM [17]: 50%
- inhibition of growth at 30 µM (Phomopsis obscurans [3]): 80%

Structure (SMILES): CCCCCCCCCc1cc(=O)c2ccccc2[nH]1
- growth inhibition (GI) (Colletotrichum fragariae [14]): Active
- growth inhibition (GI) (Diaporthe ampelina [2]): Active
- growth inhibition (GI) (Phomopsis obscurans [4]): inactive
- Activity (Botrytis cinerea [19]): Active
- inhibition of growth at 300 µM (Fusarium oxysporum [8]): 37%
- inhibition of growth at 300 µM (Colletotrichum acutatum [18]): 50%
- inhibition of growth at 100 µM (Phomopsis obscurans [20]): 100%
